Reference: ChEMBL document CHEMBL4350999, “Enhanced tumor retention of NTSR1-targeted agents by employing a hydrophilic cysteine cathepsin inhibitor” (Eur J Med Chem, 2019)

Columns and labels:
Settings in all cases: in vivo
[1] = Drug excretion in SCID mouse xenografted with human HT-29 cells at 0.37 MBq/mouse, iv measured at 4 hrs using 177Lu labelled compound by gamma counter analysis; assay type: ADME, organism-based
Method in brief: (§1)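 Female SCID mice bearing s.c. flank HT-29 xenografts (5 × 10^6 cells in Matrigel, ~80 mm3). Given 10 μCi (0.37 MBq) 177Lu conjugate i.v. by tail vein; groups sacrificed at 4, 24, 72 h. Tissues weighed and gamma-counted as %ID/g, excretion as %ID; n = 5, mean ± SD. Blocking arms: colchicine 1 mg/kg i.p. beforehand, or D-lysine 40 mg/kg co-injected.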

[2] = Drug uptake in blood of SCID mouse xenografted with human HT-29 cells at 0.37 MBq/mouse, iv measured at 4 hrs using 177Lu labelled compound by gamma counter analysis; assay type: ADME, organism-based; method in brief: as §1
[3] = Drug uptake in lung of SCID mouse xenografted with human HT-29 cells at 0.37 MBq/mouse, iv measured at 4 hrs using 177Lu labelled compound by gamma counter analysis; assay type: ADME, organism-based
Method in brief: (§2)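 Female SCID mice (5 weeks) bore s.c. flank xenografts of HT-29 cells (5 × 10^6 in Matrigel), used at about 80 mm3 (two weeks) and randomized. Each mouse received 10 μCi (0.37 MBq) of HPLC-purified 177Lu-conjugate via tail vein. Tissues were excised, weighed and gamma-counted, expressed as %ID/g; mean ± SD, n = 5.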

[4] = Drug uptake in pancreas of SCID mouse xenografted with human HT-29 cells at 0.37 MBq/mouse, iv measured at 4 hrs using 177Lu labelled compound by gamma counter analysis; assay type: ADME, organism-based; method in brief: as §2
[5] = Drug uptake in small intestine of SCID mouse xenografted with human HT-29 cells at 0.37 MBq/mouse, iv measured at 4 hrs using 177Lu labelled compound by gamma counter analysis; assay type: ADME, organism-based; method in brief: as §2
[6] = Drug uptake in large intestine of SCID mouse xenografted with human HT-29 cells at 0.37 MBq/mouse, iv measured at 4 hrs using 177Lu labelled compound by gamma counter analysis; assay type: ADME, organism-based; method in brief: as §2
[7] = Drug uptake in kidney of SCID mouse xenografted with human HT-29 cells at 0.37 MBq/mouse, iv measured at 4 hrs using 177Lu labelled compound by gamma counter analysis; assay type: ADME, organism-based; method in brief: as §2
[8] = Drug uptake in muscle of SCID mouse xenografted with human HT-29 cells at 0.37 MBq/mouse, iv measured at 4 hrs using 177Lu labelled compound by gamma counter analysis; assay type: ADME, organism-based, Muscle tissue; method in brief: as §2
[9] = Drug uptake in bone of SCID mouse xenografted with human HT-29 cells at 0.37 MBq/mouse, iv measured at 4 hrs using 177Lu labelled compound by gamma counter analysis; assay type: ADME, organism-based, Bone element; method in brief: as §2
[10] = Drug uptake in heart of SCID mouse xenografted with human HT-29 cells at 0.37 MBq/mouse, iv measured at 24 hrs using 177Lu labelled compound by gamma counter analysis; assay type: ADME, organism-based; method in brief: as §2
[11] = Drug uptake in brain of SCID mouse xenografted with human HT-29 cells at 0.37 MBq/mouse, iv measured at 4 hrs using 177Lu labelled compound by gamma counter analysis; assay type: ADME, organism-based; method in brief: as §2
[12] = Drug uptake in pancreas of SCID mouse xenografted with human HT-29 cells at 0.37 MBq/mouse, iv measured at 24 hrs using 177Lu labelled compound by gamma counter analysis; assay type: ADME, organism-based; method in brief: as §2
[13] = Drug uptake in liver of SCID mouse xenografted with human HT-29 cells at 0.37 MBq/mouse, iv measured at 24 hrs using 177Lu labelled compound by gamma counter analysis; assay type: ADME, organism-based; method in brief: as §2
[14] = Drug uptake in SCID mouse xenografted with human HT-29 cells assessed as tumour retention level at 0.37 MBq/mouse, iv measured at 4 hrs using 177Lu labelled compound by gamma counter analysis; assay type: ADME, organism-based; method in brief: as §1
[15] = Drug uptake in stomach of SCID mouse xenografted with human HT-29 cells at 0.37 MBq/mouse, iv measured at 24 hrs using 177Lu labelled compound by gamma counter analysis; assay type: ADME, organism-based
Method in brief: (§3)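 Female SCID mice (5 weeks old) received s.c. flank HT-29 cells (5 × 10^6 in Matrigel). At ~80 mm3, two weeks later, mice were randomized and given 10 μCi (0.37 MBq) of purified 177Lu conjugate i.v. by tail vein. Mice were killed at 4, 24 or 72 h. Tissues were weighed and gamma counted as %ID/g, mean ± SD, n = 5. Tumor-to-tissue ratios were calculated.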

[16] = Drug uptake in spleen of SCID mouse xenografted with human HT-29 cells at 0.37 MBq/mouse, iv measured at 24 hrs using 177Lu labelled compound by gamma counter analysis; assay type: ADME, organism-based; method in brief: as §3
[17] = Drug uptake in bone of SCID mouse xenografted with human HT-29 cells at 0.37 MBq/mouse, iv measured at 24 hrs using 177Lu labelled compound by gamma counter analysis; assay type: ADME, organism-based, Bone element; method in brief: as §1
[18] = Drug excretion in SCID mouse xenografted with human HT-29 cells at 0.37 MBq/mouse, iv measured at 24 hrs using 177Lu labelled compound by gamma counter analysis; assay type: ADME, organism-based; method in brief: as §1
[19] = Drug uptake in heart of SCID mouse xenografted with human HT-29 cells at 0.37 MBq/mouse, iv measured at 72 hrs using 177Lu labelled compound by gamma counter analysis; assay type: ADME, organism-based; method in brief: as §2
[20] = Drug uptake in liver of SCID mouse xenografted with human HT-29 cells at 0.37 MBq/mouse, iv measured at 72 hrs using 177Lu labelled compound by gamma counter analysis; assay type: ADME, organism-based; method in brief: as §2
[21] = Drug uptake in stomach of SCID mouse xenografted with human HT-29 cells at 0.37 MBq/mouse, iv measured at 72 hrs using 177Lu labelled compound by gamma counter analysis; assay type: ADME, organism-based; method in brief: as §3
[22] = Drug uptake in spleen of SCID mouse xenografted with human HT-29 cells at 0.37 MBq/mouse, iv measured at 72 hrs using 177Lu labelled compound by gamma counter analysis; assay type: ADME, organism-based; method in brief: as §3
[23] = Drug uptake in small intestine of SCID mouse xenografted with human HT-29 cells at 0.37 MBq/mouse, iv measured at 72 hrs using 177Lu labelled compound by gamma counter analysis; assay type: ADME, organism-based; method in brief: as §2
[24] = Drug uptake in large intestine of SCID mouse xenografted with human HT-29 cells at 0.37 MBq/mouse, iv measured at 72 hrs using 177Lu labelled compound by gamma counter analysis; assay type: ADME, organism-based; method in brief: as §2
[25] = Drug uptake in kidney of SCID mouse xenografted with human HT-29 cells at 0.37 MBq/mouse, iv measured at 72 hrs using 177Lu labelled compound by gamma counter analysis; assay type: ADME, organism-based; method in brief: as §2
[26] = Drug uptake in muscle of SCID mouse xenografted with human HT-29 cells at 0.37 MBq/mouse, iv measured at 72 hrs using 177Lu labelled compound by gamma counter analysis; assay type: ADME, organism-based, Muscle tissue; method in brief: as §2
[27] = Drug uptake in bone of SCID mouse xenografted with human HT-29 cells at 0.37 MBq/mouse, iv measured at 72 hrs using 177Lu labelled compound by gamma counter analysis; assay type: ADME, organism-based, Bone element; method in brief: as §2
[28] = Drug uptake in SCID mouse xenografted with human HT-29 cells assessed as tumour retention level at 0.37 MBq/mouse, iv measured at 72 hrs using 177Lu labelled compound by gamma counter analysis; assay type: ADME, organism-based; method in brief: as §1

## Cc1cc(O)cc(C)c1C[C@H](NC(=O)[C@@H]1CCCN1C(=O)[C@H](CCCNC(=N)N)NC(=O)[C@H](CCCNC(=N)N)N(C)C(=O)[C@@H]1CCCN1C(=O)[C@H](CCCCN)NC(=O)[C@@H](CO)NC(=O)[C@@H](CO)NC(=O)[C@@H](CO)NC(=O)[C@H](Cc1cn(CC(=O)N[C@H](CO)C(=O)N[C@H](CO)C(=O)N[C@H](CO)C(=O)NCC(=O)NCCCC[C@H](NC(=O)[C@H](Cc2ccccc2)NC(=O)OCc2ccccc2)C(=O)NCCc2ccccc2)nn1)NC(=O)CN1CCN(CC(=O)O)CCN(CC(=O)O)CCN(CC(=O)O)CC1)C(=O)N[C@H](C(=O)N[C@@H](CC(C)C)C(=O)O)C(C)(C)C
[1]
  Drug excretion: 36.6 %ID
[2]
  Drug uptake: 0.83 % ID/g
[3]
  Drug uptake: 4.3 % ID/g
[4]
  Drug uptake: 0.84 % ID/g
[5]
  Drug uptake: 7.6 % ID/g
[6]
  Drug uptake: 4 % ID/g
[7]
  Drug uptake: 64 % ID/g
[8]
  Drug uptake: 0.44 % ID/g
[9]
  Drug uptake: 2.6 % ID/g
[10]
  Drug uptake: 0.6 % ID/g
[11]
  Drug uptake: 0.11 % ID/g
[12]
  Drug uptake: 0.77 % ID/g
[13]
  Drug uptake: 8.3 % ID/g
[14]
  Drug uptake: 8.4 % ID/g
[15]
  Drug uptake: 0.9 % ID/g
[16]
  Drug uptake: 18 % ID/g
[17]
  Drug uptake: 1.8 % ID/g
[18]
  Drug excretion: 56 %ID
[19]
  Drug uptake: 0.27 % ID/g
[20]
  Drug uptake: 5.3 % ID/g
[21]
  Drug uptake: 0.51 % ID/g
[22]
  Drug uptake: 18 % ID/g
[23]
  Drug uptake: 3.2 % ID/g
[24]
  Drug uptake: 1.62 % ID/g
[25]
  Drug uptake: 28 % ID/g
[26]
  Drug uptake: 0.12 % ID/g
[27]
  Drug uptake: 1 % ID/g
[28]
  Drug uptake: 3.4 % ID/g
